From the RNAGym collection of RNA variant scans (doi:10.1126/science.aae0568) come the findings set out here.

Fewer inactive variants are shown than the library holds. Where only a bound is given, the exact number is not on record here.

First the molecules themselves.
B1: tRNA (parent)
chain: GUUCCGUUGGCGUAAUGGUAACGCGUCUCCCUCCUAAGGAGAAGACUGCGGGUUCGAGUCCCGUACGGAACG

The variants in this data set derive from B1. The data set is described as follows: yeast fitness relative to wild type (ratio to wild type); higher = fitter; tRNA-Arg(CCU), competitive growth, 37 C, YPD. In a few lines:
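Genotype frequency changes were the basis for Darwinian fitness relative to wild type. The frequencies came from 100-nucleotide paired-end sequencing of gene amplicons from the start population and each end population of pooled yeast strains with tRNA-Arg(CCU) gene variants at the native locus. Competition ran in YPD at 37°C for 24 hours in six replicates, genotypes needed ≥ 100 starting reads, and estimates < 0.5 were set to 0.5.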
For GUUCCGUUGGCGUAAUGGUAAGGGGUAUCCCUCCUAAGGAGAAGACUGCGGGUUCGAGUGCCGUACGGAACG, the yeast fitness turned out to be 0.521.

For the variant GUUCCGUUGGCGUAAUGGUAAGGGGUCUCCCUCCUAAGGAGAAGACUGCAGGUUCGAGUCCCGUACGGAACG, the yeast fitness stood at 0.694.

Consider GUUCCGUUGGCGUAAUGGUAAGGCGUAUCCCUCCUAAGGAGACGACUGCGGGUUCGAGUCCCGUACGGAACG, for which the yeast fitness was determined as 0.587.

Take GUUCCGUUGGCGUAAUGGUAAGGCGUCUCCCUCCUAUGGAGAUGACUGCGGGUUCGAGUCCCGUCCGGAACG: the yeast fitness is ≤ 0.5.

Consider GUUCCGUUGGCGUAAUGGUAAGGCGUCUCCCUCCUAAGGAGACGACUGCGGGUUGGAGUCCCGUACGGAACG, for which the yeast fitness was found to be 0.577.

Take GUUCCGUUGGCGUAAUGGUAAGGCGUCUGCCUCCUAAGGAGCAGCCUGCGGGUUCGAGUCGCGUACGGUACG: the yeast fitness is ≤ 0.5.

As for GUUCCGUUGGCGUAAUGGUAAGGCGUCUGCCUCCUAAGGAGAAGACUGCGGGUUCGAGUCCCGUACGGAACG, the yeast fitness worked out at 0.546.

Turning to GUUCCGUUGGCGUAAUGGUAAGGGGUCUUCCUUCUACGGAGAAGACUGCGGAUUCGAGUCCCGUAUGGAACG, the yeast fitness worked out at 0.548.

In the case of GUUCCGUUGGCGUAAUGGUAAGGCGUUUCCCUCCUAAGGAGAAGACUGCGGGUUCGAGUCCCGUACGGAUCG, the yeast fitness was determined as 0.678.

GUUCCGUUGGCGUAAUGGUAAGGCGUGUGCCUCAUGAGGAGAUGACUGCGGGUUCGAGUCCCGUUCGGAACG: the yeast fitness was ≤ 0.5.

Regarding GUUCCGUUGGCGUAAUGGUAAGGCGUCUCCCUCCUAAGGAGAAGUCUGCGGGUUCGAGUCCCGUCCGGAACG, the yeast fitness stood at 0.534.

Take GUUCCGUUGGCGUAAUGGUAAGGCGUCUCCCUCCUGCGGAGAAGAAUGGGGGUUCGAGUCCCGUACGGAACG: the yeast fitness is ≤ 0.5.

As to GUUCCGUUGGCGUAAUGGUAAGGCGUCUCCCUCCUAAGGAGCAGACUGCGGGUUCGAGUCCCGUAGUGAACG, the yeast fitness is ≤ 0.5.

Take GUUCCGUUGGCGUAAUGGUAAGGCGUUUCCCUCCUAAGGAGAAGACUGCGGGUUCGAGACCCGUACGGAACG: the yeast fitness worked out at 0.571.

GUUCCGUUGGCGUAAUGGUAAGGCGUGUCCCUCCUAAGGAGAAGACUGCGGGUCCGAGUCCCGUAUGGAACG: the yeast fitness is ≤ 0.5.

On to GUUCCGUUGGCGUAAUGGUAAGGAGUCUCCCUCCUAAGGAGAAGACUGCGGGUUCGAGUCCCGUACGGAACG, for which the yeast fitness stood at 0.673.

On to GUUCCGUUGGCGUAAUGGUAAGGCGUCUCCCUCCUAAGGAGAUGACUGCGGAUCCUAGUCCCGCACGGAACG, for which the yeast fitness is ≤ 0.5.

On to GUUCCGUUGGCGUAAUGGUAAGGCGUCUCCCUCCUGAGGAGGAGACUGCGGGUUCGAGUCCCGUACGGAACG, for which the yeast fitness turned out to be 0.605.

Take GUUCCGUUGGCGUAAUGGUAAGGCGUGUCCGUCCUAAGGAGAAGACUGCGGGUUCGAGUUCCGUACGGAACG: the yeast fitness was ≤ 0.5.

Regarding GUUCCGUUGGCGUAAUGGUAAGGCGUCUCCCUCCUCAGGAGAAGACUGCGGGUCUGAGUACGGUACGGUACG, the yeast fitness was ≤ 0.5.

Take GUUCCGUUGGCGUAAUGGUAAGGGGUCUCCCACCUAAGGAGAAGACUGCGGGUUCGAGUCCCGUAUGGAACG: the yeast fitness is ≤ 0.5.

For the variant GUUCCGUUGGCGUAAUGGUAAGGCGUCUCCCUCCUAAGGAGAAGACUGCGGGUUCGAGUCCCGUACGGAGCG, the yeast fitness stood at 0.86.

On to GUUCCGUUGGCGUAAUGGUAAGGCGUCUCCCUCCUCAGGAGAAGACUACGGGUUCGAGUCACGUAUGGAACG, for which the yeast fitness was ≤ 0.5.

Regarding GUUCCGUUGGCGUAAUGGUAAGGCGUGUCCGUCCUAAGGAGAAGACUACGGGUUCGAGUCGCGUACGGUACG, the yeast fitness was ≤ 0.5.

Consider GUUCCGUUGGCGUAAUGGUAAGGCGUCUCCCUCCUAAGGAGAAGGUUGCGGGUUCGAGUCCCGUACGGAACG, for which the yeast fitness stood at 0.644.

For GUUCCGUUGGCGUAAUGGUAAGGUGUCUCCCUCCUACGGAGAAGACUGCGGGUUCGAGUCCCGUACGGAACG, the yeast fitness is ≤ 0.5.

GUUCCGUUGGCGUAAUGGUAAGGCGUUUCUCUCCUAGGGAGAUGACUGCGGGUUCGAGUCCCGUACAGAACG: the yeast fitness is ≤ 0.5.

GUUCCGUUGGCGUAAUGGUAAGGCGUCUCCCUCCUAAGGAGAAGACUGCGGGUUCGAGUCCCGUACGGAACG: the yeast fitness was determined as 0.988.

GUUCCGUUGGCGUAAUGGUAAGGCGUCUCCCUCCUGAGGAGAAGAUUGCGGGUUCGAGUCCCGUACGGAACG: the yeast fitness was found to be 0.709.

With GUUCCGUUGGCGUAAUGGUAAGGGGUCUUCCUUCUACGGAGAAGACUGCGGAUUCGAGUCCCGUACGGAACG, the yeast fitness came out at 0.625.

As for GUUCCGUUGGCGUAAUGGUAAGGCGUCUCCCUCCUAAGGAGAAGACUGCGGGUUCGGGUCACGUACGGAACG, the yeast fitness was ≤ 0.5.

GUUCCGUUGGCGUAAUGGUAAGGCGUCUCCCUCCUAAGGAGAAGACUGCGGGUUCGAGUCCCGUACGGGACG: the yeast fitness stood at 0.952.

Take GUUCCGUUGGCGUAAUGGUAAGGCGUCUCCCUCCUAAGGAGAAGCCUGCGGGUUCGAGUCCCGUACGGAACG: the yeast fitness is 0.583.

In the case of GUUCCGUUGGCGUAAUGGUAAGGCGUCUCCCUCCUAAGGAGCAGACUGCGGGUUCGAGUCCCGUACGGAACG, the yeast fitness worked out at 0.635.

For GUUCCGUUGGCGUAAUGGUAAGGCGUGUCCCUCCUAGAGAGAAGACUGCGGGUUCGAGUCCCGUACGGAACG, the yeast fitness was determined as 0.532.

GUUCCGUUGGCGUAAUGGUAAGGCGUUUCCCUACUCAGGAGAGGACUGCGGGUUGGAGUCCCGUACGGAACG: the yeast fitness was ≤ 0.5.

Regarding GUUCCGUUGGCGUAAUGGUAAGGCGUCUCCCUCCUAAGGAGAAGACUGCGGGUUCGUGUCCCGUACGGAACG, the yeast fitness was found to be 0.619.

GUUCCGUUGGCGUAAUGGUAAGGGGUCUCCCUCCUAAGGAGAAGACUGCGGGUACGAGUCCCGUACGGUACG: the yeast fitness is ≤ 0.5.

Take GUUCCGUUGGCGUAAUGGUAAGGGGUCUCCCUCCUAAGGAGAAGACCGCGGGUUCGAGUCCCGUACGGAACG: the yeast fitness came out at 0.642.

Take GUUCCGUUGGCGUAAUGGUAAGGCGUCUCCCUCCUAAGGUGACGACUGCGGGUUCGAGUCCCGUACGGAACG: the yeast fitness was 0.698.

As to GUUCCGUUGGCGUAAUGGUAAGGCGUCUCCCUCCUAAGGUGAUGACUGCGGGUUCGAGUCCCGUACGGAACG, the yeast fitness was 0.503.

In the case of GUUCCGUUGGCGUAAUGGUAAGGCGUCUCCCUCCUAAGGAGAAGCCUGCGGGUUCGUGUCCAGUACGGAACG, the yeast fitness came to 0.716.

As to GUUCCGUUGGCGUAAUGGUAAGGCGUCUCCCUCCUACGGAGGAGACUGCGGGUUCGAGUCCCGUACGGAACG, the yeast fitness is ≤ 0.5.

Consider GUUCCGUUGGCGUAAUGGUAAGGCGUCUCCCUCCUGAGGAGAAGACUGCGGGUUGGAGUCCCGUACGGAACG, for which the yeast fitness is ≤ 0.5.

Take GUUCCGUUGGCGUAAUGGUAAGGCGUCUCCCUCCUAAGGAGAAGGCUGCGGGAUCGAGUCCCGUAGGGAACG: the yeast fitness is 0.565.

On to GUUCCGUUGGCGUAAUGGUAAGGCGUCUCCCUCCUAAGGAGCAGACUGCGGGUUCGAGUCCCGUACGGAUCG, for which the yeast fitness stood at 0.671.

As to GUUCCGUUGGCGUAAUGGUAAGGCGUCUCCCUCCUAUGGAGAUGACUGCGGGUUCGAGUCCCGUACGGAACG, the yeast fitness came out at 0.502.

As to GUUCCGUUGGCGUAAUGGUAAGGCGUCUCCCUCCUAGGGAGAAGACUGCGGGUUCGAGUCCCGUACGGAACG, the yeast fitness was 0.697.

On to GUUCCGUUGGCGUAAUGGUAAGGUGUCUUCCUCCUAAGGAGUAGACUGCGGGUUCGAGUCCCGUACGGAACG, for which the yeast fitness was ≤ 0.5.

Take GUUCCGUUGGCGUAAUGGUAAAGCGUCUCCCUCCUAAGGAGAAGACUGCGGGUUCGAGCCCCGUACGGAACG: the yeast fitness came to 0.814.

Take GUUCCGUUGGCGUAAUGGUAAGGCGUCUACCUCCUAUGGAGAAGACUGAGGGUUCGAGUCCCGUACGGAACG: the yeast fitness was ≤ 0.5.

For the variant GUUCCGUUGGCGUAAUGGUAAGGCGUCUCCCUCCUAUGGAGAAGACUGCGGGUUCGCGUCCCGUACGGAACG, the yeast fitness is ≤ 0.5.

For the variant GUUCCGUUGGCGUAAUGGUAAGGCGUCUGCCUCCUAAGGAGAAGAUUGCGGGUUCGAGUCCCGUACGGAACG, the yeast fitness came out at 0.568.

On to GUUCCGUUGGCGUAAUGGUAAGGCGUGUGCCUCAUAAGGAGAACACUGCGGGUUCAGGUCCCGUACGGAACG, for which the yeast fitness came out at 0.529.

For the variant GUUCCGUUGGCGUAAUGGUAAGGCGUUUCCCUCCUAAGGAGAAGACUGCGGGUUCGAGUCCCGUAUGGAACG, the yeast fitness worked out at 0.701.

For GUUCCGUUGGCGUAAUGGUAAGGCGUGUCCGUCCUAAGGAGAAGACUGCGGGUUCGAGUCCCGUACGGUACG, the yeast fitness amounted to 0.554.

For GUUCCGUUGGCGUAAUGGUAAGGCGUGUGCCUCCUAAGGAGAAGACUGUGGGUUCGAGUCCCGUACGGAACG, the yeast fitness was ≤ 0.5.

Regarding GUUCCGUUGGCGUAAUGGUAAGGCGUCUCCCUCCUAAGGAGAAGACUGCGGGUUCGAGUCCCGUCCGGAACG, the yeast fitness stood at 0.863.

Turning to GUUCCGUUGGCGUAAUGGUAAGGCGUUUCCCUCCUAAGGAGAGGACUGCGGGUUCGAGUCCCGUACGGAACG, the yeast fitness was 0.623.

With GUUCCGUUGGCGUAAUGGUAAGGCGUCUGCCUUCUAAGGAGAAGACUGCGGGUUCGAGUCCCGUACGGAACG, the yeast fitness is ≤ 0.5.

As for GUUCCGUUGGCGUAAUGGUAAGGCGUGUCCGUCCUAAGGAGAAGACUGCGGGUUCAAGUCGCGUACGGUACG, the yeast fitness was ≤ 0.5.

GUUCCGUUGGCGUAAUGGUAAGGUGUCUCCCUCCUAAGGAGAACACUGCGGGUUCGAGUCCCGUACGGAACG: the yeast fitness came to 0.59.

In the case of GUUCCGUUGGCGUAAUGGUAAGGUGUCUCCCUCCUAAGGAGAAAACUGCGGGUUCGAGUCCCGUACGGAACG, the yeast fitness worked out at 0.555.

Turning to GUUCCGUUGGCGUAAUGGUAAGGCGUCUGCCUUCUAAGGAGGAGACUGCAGGUUCGAGUCCCGUAUGGAACG, the yeast fitness is ≤ 0.5.

GUUCCGUUGGCGUAAUGGUAAGGCGUGUCACGCCUAAGGAGAAGACUGCGGGUUGGAGUCCCGUACGGAACG: the yeast fitness is ≤ 0.5.

For the variant GUUCCGUUGGCGUAAUGGUAAGGCGUCUCCCUCCUCAGGAGAAGACUGCGGGUUCGAGUCCCGUACGGAACG, the yeast fitness came out at 0.585.

With GUUCCGUUGGCGUAAUGGUAAGGCGUCUCCCUCCUAAGGAGAAGUCUCCGGGUUCGAGUCCCGUACGGAACG, the yeast fitness amounted to 0.511.

For the variant GUUCCGUUGGCGUAAUGGUAAGGCGUCUCCCUCCUAAGGAGUAGACUGCGGGUUCGAGUCCCCUACGGAACG, the yeast fitness was ≤ 0.5.

Take GUUCCGUUGGCGUAAUGGUAAGGCGUCUCCCUCCUGGGGAGAAGACUGCGGGUUCGAGUGCCGUACGGGACG: the yeast fitness is ≤ 0.5.

Consider GUUCCGUUGGCGUAAUGGUAAGGCGUCUCCCUCCUAAGGAGACGACUGCGGGUUCGAGUCCCGUACGGAACG, for which the yeast fitness came out at 0.708.

As for GUUCCGUUGGCGUAAUGGUAAGGCGUCUCCCUCCUAAGGAGAGGACUGCGGGUUCGAGUCCCGUACGGAACG, the yeast fitness was determined as 0.702.

As to GUUCCGUUGGCGUAAUGGUAAGGCGUCUCCCUCCUAAGGAGACGAAUGCGGGUUCGAGUCGCGUACGGACCG, the yeast fitness was ≤ 0.5.

Regarding GUUCCGUUGGCGUAAUGGUAAGGGGUCUCCCUCCUAAGGAGAAGACUGCAGGUUCGAGUCCCGUAUGGCACG, the yeast fitness was ≤ 0.5.

For GUUCCGUUGGCGUAAUGGUAAGGAGUCUCCCUCCUAAGGAGAACACUGCGAGUUCGACACCCGUACGGAACG, the yeast fitness is ≤ 0.5.

As for GUUCCGUUGGCGUAAUGGUAAGGUGUCUCCCUCCUAAGGAGAAGACUGCCGGUUCGAGUCCCGUACGGAACG, the yeast fitness was ≤ 0.5.
